Measured values as given in ChEMBL document CHEMBL2384973, “Pharmacological activity of retinoic acid receptor alpha-selective antagonists in vitro and in vivo” (ACS Med Chem Lett, 2013).
≈ marks a conversion by molar mass, not a printed value. Calls of active or inactive are those of the source. The calls are words filed in the database; no cut-off is given here.

Legend:
Mus musculus [1] = assay: Inhibition of spermatogenesis in CD1 mouse assessed as change in motility of epididymal sperm at 10 mg/kg, po for 7 days measured after 1 month by bright-field microscopic analysis; assay type: functional, organism-based; design: dose 10 mg/kg
Mus musculus [2] = assay: Toxicity in CD1 mouse assessed as change in testicular weight at 2 to 10 mg/kg, po for 7 days relative to control; assay type: organism-based; design: dose 2-10 mg/kg, route oral; details: in vivo, 168 h
Method in brief: (§1)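 Male CD1 mice gavaged daily with 2 or 10 mg/kg for 7 days, vehicle controls; body weight followed throughout; testes weighed one month post-treatment; mean ± SD of five mice per regimen, paired Student's t-test against age-matched controls.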

Mus musculus [3] = assay: Inhibition of spermatogenesis in CD1 mouse assessed as change in morphology of caudal epididymides at 10 mg/kg, po for 7 days measured after 1 month by bright-field microscopic analysis; assay type: functional, organism-based; design: dose 10 mg/kg
Method in brief: (§2)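 Male CD1 mice dosed by oral gavage at 2 or 10 mg/kg daily for 7 days, controls vehicle only; testes and epididymides collected one month post-treatment for histological staging of tubules (spermatid alignment at stage VIII, sperm release at stage IX).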

Mus musculus [4] = assay: Toxicity in CD1 mouse assessed as change in body weight at 2 to 10 mg/kg, po; assay type: organism-based; design: dose 2-10 mg/kg, route oral; details: in vivo; method in brief: as §1
Mus musculus [5] = assay: Inhibition of spermatogenesis in CD1 mouse assessed as change in sperm release at stage 9 into lumen in testes at 2 to 10 mg/kg, po for 7 days measured after 1 month by bright-field microscopic analysis relative to control; assay type: functional, organism-based; method in brief: as §2
Mus musculus [6] = assay: Inhibition of spermatogenesis in CD1 mouse assessed as presence of vacuolar-like spaces at 10 mg/kg, po for 7 days measured after 1 month by bright-field microscopic analysis; assay type: functional, organism-based; design: dose 10 mg/kg; method in brief: as §2
Mus musculus [7] = assay: Toxicity in CD1 mouse assessed as change in testosterone levels at 2 to 10 mg/kg, po for 7 days by enzyme immunoassay relative to control; assay type: organism-based; design: dose 2-10 mg/kg, route oral; details: in vivo, 168 h
Method in brief: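 Male CD1 mice treated orally at two regimens (2 or 10 mg/kg daily, 7 days); sera collected for testosterone determination, values plotted for individual mice.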

Mus musculus [8] = assay: Inhibition of spermatogenesis in CD1 mouse assessed as asynchronization of spermatogenic cell association at 10 mg/kg, po for 7 days measured after 1 month by bright-field microscopic analysis; assay type: functional, organism-based; design: dose 10 mg/kg; method in brief: as §2
Mus musculus [9] = assay: Inhibition of spermatogenesis in CD1 mouse assessed as change in alignment of step 16 spermatids at lumen in stage 8 tubules in testes at 2 to 10 mg/kg, po for 7 days measured after 1 month by bright-field microscopic analysis relative to control; assay type: functional, organism-based; method in brief: as §2
[10] = Metabolic stability in CD1 mouse liver microsomes assessed as parent compound remaining at 10^-6 M after 60 mins; assay type: ADME, Microsome; details: read-out: Stability
Method in brief: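 CD-1 mouse liver microsomes incubated with compound at 1.0 × 10–6 M for 60 min; percent parent compound remaining determined.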

[11] = Chemical stability of the compound by HPLC-MS analysis; assay type: physicochemical
[12] = Permeability from apical to basolateral side in human Caco2 cells assessed as drug recovery at 10^-5 M at pH 6.5 to 7.4; assay type: ADME, cell-based; details: Caco-2, pH 6.5, read-out: permeability
Method in brief: (§3)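 Caco-2 monolayers with apical/basolateral pH gradient 6.5/7.4, compound at 1.0 × 10–5 M; apparent permeability (cm/s) measured in A→B and B→A directions, with percent recovery reported.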

[13] = Aqueous solubility of the compound in PBS at pH 7.4; assay type: physicochemical; details: buffer
Method in brief: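 Aqueous solubility determined in PBS buffer, pH 7.4; tested range <1–200 μM.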

Caco-2 [14] = assay: Permeability from apical to basolateral side in human Caco2 cells at 10^-5 M at pH 6.5 to 7.4; assay type: ADME, cell-based; details: caco-2, pH 6.5, 10 µM; method in brief: as §3
Plasma [15] = assay: Plasma protein binding in CD1 mouse at 10^-5 M; assay type: ADME, cell-free; details: 10 µM
Method in brief: (§4)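 Binding to CD-1 mouse plasma proteins tested at 1.0 × 10–5 M; percent bound and percent recovery reported.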

[16] = Partition coefficient, log D of the compound in n-octanol-PBS at 10^-4 M at pH 7.4; assay type: physicochemical; details: octanol/water, pH 7.4, 100 µM
Method in brief: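 log D determined at pH 7.4 by n-octanol/PBS partitioning, reported as weighted average.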

Mus musculus [17] = assay: Effect on spermatogenesis in CD1 mouse assessed as sperm release into testicular lumen at 2 to 10 mg/kg, po for 7 days; assay type: functional, organism-based; method in brief: as §2
Plasma [18] = assay: Drug recovery in CD1 mouse plasma 10^-5 M; assay type: ADME, cell-free; details: 10 µM; method in brief: as §4
Mus musculus [19] = assay: Effect on spermatogenesis in CD1 mouse assessed as disruptive effect on spermatid alignment at 2 to 10 mg/kg, po for 7 days; assay type: functional, organism-based; method in brief: as §2
[20] = Metabolic stability in CD1 mouse intestinal microsomes assessed as parent compound remaining at 10^-6 M after 60 mins; assay type: ADME, Intestine; details: read-out: Stability
Method in brief: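 CD-1 mouse intestinal microsomes incubated with compound at 1.0 × 10–6 M for 60 min; percent parent remaining determined.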

Mus musculus [21] = assay: Effect on spermatogenesis in CD1 mouse assessed as disruptive effect on spermatid alignment at 10 mg/kg, iv after 6 days; assay type: functional, organism-based; design: dose 10 mg/kg
Method in brief: (§5)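 Male mice given 10 mg/kg intravenously daily; testes examined histologically at end of treatment (6 days, n = 2; 7 days, n = 2) for spermatid alignment and sperm release into the lumen; vehicle controls.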

Mus musculus [22] = assay: Effect on spermatogenesis in CD1 mouse assessed as sperm release into testicular lumen at 10 mg/kg, iv after 6 days; assay type: functional, organism-based; design: dose 10 mg/kg; method in brief: as §5
Mus musculus [23] = assay: Effect on spermatogenesis in CD1 mouse assessed as disruptive effect on spermatid alignment at 10 mg/kg, iv after 7 days; assay type: functional, organism-based; design: dose 10 mg/kg; method in brief: as §5
[24] = molecular target: T1, Retinoic acid receptor alpha (Homo sapiens) (UniProt P10276); assay: Antagonist activity at human RARalpha expressed in human HeLa cells assessed as inhibition of ATRA-induced RARE-chloramphenicol acetyltransferase reporter gene expression after 24 hrs by transactivation competition assay; assay type: cell-based
T1 sequence (whole entry): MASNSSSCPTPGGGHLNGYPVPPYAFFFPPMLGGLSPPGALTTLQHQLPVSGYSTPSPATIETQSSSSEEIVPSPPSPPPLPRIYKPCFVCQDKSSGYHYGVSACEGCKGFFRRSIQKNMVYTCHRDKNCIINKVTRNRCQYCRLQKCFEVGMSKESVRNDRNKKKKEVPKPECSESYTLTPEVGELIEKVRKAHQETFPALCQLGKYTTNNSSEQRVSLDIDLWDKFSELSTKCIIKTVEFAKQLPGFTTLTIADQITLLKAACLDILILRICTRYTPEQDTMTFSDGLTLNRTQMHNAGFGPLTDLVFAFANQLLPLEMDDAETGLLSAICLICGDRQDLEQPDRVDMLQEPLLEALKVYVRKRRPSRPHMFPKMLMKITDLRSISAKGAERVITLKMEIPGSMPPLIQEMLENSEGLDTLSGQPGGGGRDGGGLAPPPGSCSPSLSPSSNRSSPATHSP
Method in brief: (§6)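 HeLa cells cotransfected with RAR constructs and a constant beta-galactosidase plasmid as internal control, given 10–7 M ATRA (submaximal) plus increasing concentrations of compound; CAT reporter expression measured after 24 h. RARα, RARβ and RARγ tested. Vehicle control was dilution medium without retinoid; ATRA served as positive control.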

[25] = Drug uptake in CD1 mouse testes at 39 mg/kg, po; assay type: ADME, organism-based, Testis; design: dose 39 mg/kg, route oral; details: in vivo
Plasma [26] = assay: Fraction unbound in CD1 mouse plasma; assay type: ADME, cell-free; method in brief: as §4
[27] = Drug uptake in CD1 mouse testes at 3 mg/kg, iv; assay type: ADME, organism-based, Testis; design: dose 3 mg/kg, route intravenous; details: in vivo
Caco-2 [28] = assay: Permeability from basolateral to apical side in human Caco2 cells at 10^-5 M at pH 6.5 to 7.4; assay type: ADME, cell-based; details: caco-2, pH 6.5, 10 µM; method in brief: as §3
[29] = molecular target: T1, Retinoic acid receptor alpha (Homo sapiens); assay: Antagonist activity at human RARalpha expressed in human HeLa cells assessed as inhibition of ATRA-induced RARE transactivation after 24 hrs by chloramphenicol acetyltransferase reporter gene assay; assay type: cell-based; method in brief: as §6
Mus musculus [30] = assay: Effect on spermatogenesis in CD1 mouse assessed as sperm release into testicular lumen at 10 mg/kg, iv after 7 days; assay type: functional, organism-based; design: dose 10 mg/kg; method in brief: as §5
Mus musculus [31] = assay: Defect in spermatogenesis in CD1 mouse testicular tubules at 10 mg/kg, ip after 7 days; assay type: functional, organism-based; design: dose 10 mg/kg
Method in brief: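 Male mice dosed intraperitoneally at 10 mg/kg daily for 7 days (n = 4); testicular tubules examined histologically one day post-treatment for retained spermatids, with defects quantified.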

Mus musculus [32] = assay: Effect on spermatogenesis in CD1 mouse at 10 mg/kg, iv for 7 days measured after 4 weeks; assay type: functional, organism-based; design: dose 10 mg/kg
Method in brief: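 Male mice dosed intravenously at 10 mg/kg; testes examined histologically 4 weeks post-treatment for spermatogenesis.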

[33] = Permeability from basolateral to apical side in human Caco2 cellsassessed as drug recovery at 10^-5 M at pH 6.5 to 7.4; assay type: ADME, cell-based; details: Caco-2, pH 6.5, read-out: permeability; method in brief: as §3

Row | SMILES | inhibition (Mus musculus [1]) | Activity (Mus musculus [2]) | inhibition (Mus musculus [3]) | Activity (Mus musculus [4]) | inhibition (Mus musculus [5]) | inhibition (Mus musculus [6]) | Activity (Mus musculus [7]) | inhibition (Mus musculus [8]) | inhibition (Mus musculus [9]) | remaining at 1 h, 1 µM [10] [%] | Stability [11] | recovery at 10 µM [12] [%] | solubility [13] [µM] | permeability (Caco-2 [14]) [×10⁻⁶ cm/s] | PPB (Plasma [15]) [%] | logD [16] | Drug recovery (Plasma [18]) [%] | also measured
1 | CC1(C)CC=C(c2cnc3ccccc3c2)c2cc(C(=O)Nc3ccc(C(=O)O)cc3)ccc21 | inactive | Non-toxic | inactive | Non-toxic | inactive | inactive | Non-toxic | inactive | inactive | – | – | – | – | – | – | – | – | –
2 | CC1(C)CC=C(c2ccccc2)c2cc(/C=C/c3ccc(C(=O)O)cc3)ccc21 | – | – | – | – | – | – | – | – | – | 79 | Stable | 14 | 3.1 (≈ 1.18 µg/mL) | < 0.7 | 95.3 | 3.25 | 93.3 | Activity (Mus musculus [17]): Active; Activity (Mus musculus [19]): Active
3 | Cc1ccc(C2=CCC(C)(C)c3ccc(C(=O)Nc4ccc(C(=O)O)cc4)cc32)cc1 | inactive | Non-toxic | inactive | Non-toxic | inactive | inactive | Non-toxic | inactive | inactive | 49 | Stable | 20 | 136 (≈ 56 µg/mL) | 8.3 | 99.2 | 3.84 | 99.8 | remaining at 1 h, 1 µM [20]: 86%; Activity (Mus musculus [21]): Active; Activity (Mus musculus [22]): Active; Activity (Mus musculus [23]): Active; Activity [24]: Active; Drug uptake [25]: Not Active; Fu (Plasma [26]): 0.8%; Drug uptake [27]: Active; permeability (Caco-2 [28]): 0.7 ×10⁻⁶ cm/s; Activity [29]: Active; Activity (Mus musculus [30]): Active; Activity (Mus musculus [31]): Active; Activity (Mus musculus [32]): inactive; recovery at 10 µM [33]: 46%
